≈ marks a conversion by molar mass, not a printed value.
What was measured:
Bacillus subtilis = assay: Antibacterial activity against Bacillus subtilis ATCC 6051 at 37 degC after 24 hrs by filter paper disk method; assay type: functional; details: for MIC: Bacillus subtilis, ATCC 6051, 24 h
Outline: (§1)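 Compounds were taken from a 1 mg/ml DMSO stock and serially diluted two-fold over a 300 to 18.75 range, then loaded onto sterile 8 mm paper discs. Bacteria were grown overnight in nutrient broth at 37 °C, pelleted, and resuspended in sterile NSS to 10⁵ cfu/ml. About 0.1 ml was spread on NA plates. Plates were incubated 24 h at 37 °C with a solvent control disc, and inhibition zone diameter was read in mm.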

Candida albicans = assay: Antifungal activity against Candida albicans IOA-109 at 37 degC after 18 to 48 hrs; assay type: functional; details: for MIC: Candida albicans, IOA-109
Helminthosporium = assay: Antifungal activity against Helminthosporium oryzae 2537 ICAR at 28 degC after 72 hrs; assay type: functional; details: for MIC: Helminthosporium, 72 h
Outline: (§2)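 Filamentous fungi were kept on SDA at 28 °C. Spores from 7-day cultures were suspended in sterile normal saline to about 10⁵ cfu/ml, and about 0.1 ml was spread on SDA plates. Compounds were serially diluted two-fold in DMSO and impregnated on 8 mm discs, with a solvent control disc on each plate. Plates were held at 28 °C for 72 h or more, and inhibition zone diameter was read in mm.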

Salmonella typhimurium = assay: Antibacterial activity against Salmonella Typhimurium MTCC 98 at 37 degC after 24 hrs by filter paper disk method; assay type: functional, Salmonella enterica subsp. enterica serovar Typhimurium; details: for MIC: Salmonella enterica, MTCC 98, 24 h; outline: as §1
Aspergillus niger = assay: Antifungal activity against Aspergillus niger at 28 degC after 72 hrs; assay type: functional; details: for MIC: Aspergillus niger, 72 h; outline: as §2
Penicillium sp. = assay: Antifungal activity against Penicillium sp. at 28 degC after 72 hrs; assay type: functional; details: for MIC: Penicillium sp., 72 h; outline: as §2
Escherichia coli = assay: Antibacterial activity against Escherichia coli K-12 at 37 degC after 24 hrs by filter paper disk method; assay type: functional; details: for MIC: Escherichia coli, K-12, 24 h; outline: as §1
Staphylococcus aureus = assay: Antibacterial activity against Staphylococcus aureus MSSA 22 at 37 degC after 24 hrs by filter paper disk method; assay type: functional; details: for MIC: Staphylococcus aureus, MSSA 22, 24 h; outline: as §1
Trichoderma viride = assay: Antifungal activity against Trichoderma viride at 28 degC after 72 hrs; assay type: functional; details: for MIC: Trichoderma viride, 72 h; outline: as §2

Structure (SMILES) | MIC (Bacillus subtilis) [µg/mL] | MIC (Candida albicans) [µg/mL] | MIC (Helminthosporium) [µg/mL] | MIC (Salmonella typhimurium) [µg/mL] | MIC (Aspergillus niger) [µg/mL] | MIC (Penicillium sp.) [µg/mL] | MIC (Escherichia coli) [µg/mL] | MIC (Staphylococcus aureus) [µg/mL] | MIC (Trichoderma viride) [µg/mL] | diameter of the inhibition zone (DIZ) (Bacillus subtilis) [mm] | diameter of the inhibition zone (DIZ) (Candida albicans) [mm] | diameter of the inhibition zone (DIZ) (Helminthosporium) [mm] | diameter of the inhibition zone (DIZ) (Salmonella typhimurium) [mm] | diameter of the inhibition zone (DIZ) (Aspergillus niger) [mm] | diameter of the inhibition zone (DIZ) (Penicillium sp.) [mm] | diameter of the inhibition zone (DIZ) (Escherichia coli) [mm] | diameter of the inhibition zone (DIZ) (Staphylococcus aureus) [mm] | diameter of the inhibition zone (DIZ) (Trichoderma viride) [mm]
CCCCC/C=C\CC[C@H](O)CCCCCCCc1nc2cc(Cl)ccc2[nH]1 | 75 (≈ 185 µM) | 37.5 (≈ 92.6 µM) | 75 (≈ 185 µM) | 37.5 (≈ 92.6 µM) | 37.5 (≈ 92.6 µM) | 37.5 (≈ 92.6 µM) | 37.5 (≈ 92.6 µM) | 37.5 (≈ 92.6 µM) | 37.5 (≈ 92.6 µM) | 20 | 18 | 14 | 17 | 14 | 19 | 19 | 21 | 8
CCCCCCCC/C=C/CCCCCCCc1nc2cc(Cl)ccc2[nH]1 | 75 (≈ 193 µM) | 37.5 (≈ 96.4 µM) | 75 (≈ 193 µM) | 37.5 (≈ 96.4 µM) | 37.5 (≈ 96.4 µM) | 37.5 (≈ 96.4 µM) | 75 (≈ 193 µM) | 37.5 (≈ 96.4 µM) | 37.5 (≈ 96.4 µM) | 18 | 18 | 16 | 15 | 15 | 19 | 18 | 20 | 9

Further molecules by falling MIC (Bacillus subtilis), results first:

MIC (Bacillus subtilis) [µg/mL] | MIC (Candida albicans) [µg/mL] | MIC (Helminthosporium) [µg/mL] | MIC (Salmonella typhimurium) [µg/mL] | MIC (Aspergillus niger) [µg/mL] | MIC (Penicillium sp.) [µg/mL] | MIC (Escherichia coli) [µg/mL] | MIC (Staphylococcus aureus) [µg/mL] | MIC (Trichoderma viride) [µg/mL] | Structure (SMILES) | diameter of the inhibition zone (DIZ) (Bacillus subtilis) [mm] | diameter of the inhibition zone (DIZ) (Candida albicans) [mm] | diameter of the inhibition zone (DIZ) (Helminthosporium) [mm] | diameter of the inhibition zone (DIZ) (Salmonella typhimurium) [mm] | diameter of the inhibition zone (DIZ) (Aspergillus niger) [mm] | diameter of the inhibition zone (DIZ) (Penicillium sp.) [mm] | diameter of the inhibition zone (DIZ) (Escherichia coli) [mm] | diameter of the inhibition zone (DIZ) (Staphylococcus aureus) [mm] | diameter of the inhibition zone (DIZ) (Trichoderma viride) [mm]
75 (≈ 185 µM) | 37.5 (≈ 92.6 µM) | 75 (≈ 185 µM) | 37.5 (≈ 92.6 µM) | 37.5 (≈ 92.6 µM) | 37.5 (≈ 92.6 µM) | 75 (≈ 185 µM) | 37.5 (≈ 92.6 µM) | 37.5 (≈ 92.6 µM) | CCCCCC[C@@H](O)C/C=C\CCCCCCCc1nc2cc(Cl)ccc2[nH]1 | 19 | 18 | 14 | 17 | 14 | 19 | 18 | 21 | 9
75 (≈ 209 µM) | 75 (≈ 209 µM) | 150 (≈ 418 µM) | 75 (≈ 209 µM) | 37.5 (≈ 105 µM) | 75 (≈ 209 µM) | 150 (≈ 418 µM) | 75 (≈ 209 µM) | 37.5 (≈ 105 µM) | CCCCCCCC/C=C/CCCCCCCc1nc2c([nH]1)CCCC2 | 19 | 18 | 12 | 10 | 13 | 17 | 17 | 16 | 6
37.5 (≈ 90.2 µM) | 37.5 (≈ 90.2 µM) | 75 (≈ 180 µM) | 37.5 (≈ 90.2 µM) | 37.5 (≈ 90.2 µM) | 37.5 (≈ 90.2 µM) | 37.5 (≈ 90.2 µM) | 37.5 (≈ 90.2 µM) | 37.5 (≈ 90.2 µM) | CCCCC/C=C\CC[C@H](O)CCCCCCCc1nc2cc([N+](=O)[O-])ccc2[nH]1 | 22 | 19 | 14 | 13 | 14 | 19 | 18 | 19 | 9
37.5 (≈ 117 µM) | 75 (≈ 234 µM) | 150 (≈ 468 µM) | 75 (≈ 234 µM) | 150 (≈ 468 µM) | 150 (≈ 468 µM) | 150 (≈ 468 µM) | 150 (≈ 468 µM) | 75 (≈ 234 µM) | CCCCC/C=C\CC[C@H](O)CCCCCCCc1ncc[nH]1 | 19 | 18 | 12 | 12 | 14 | 19 | 12 | 15 | 6

Source: ChEMBL document CHEMBL1137675, “Convenient one-pot synthesis of novel 2-substituted benzimidazoles, tetrahydrobenzimidazoles and imidazoles and evaluation of their in vitro antibacterial and antifungal activities” (2009)
